AHR activator: activates the human aryl hydrocarbon receptor; P35869; AHR-responsive luciferase reporter cells, luminescence; activation, % at 5 µM; 320,000 tested, 2.5% active; in the data active means activation above about 47%;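 further: 0% = vehicle wells and 100% = reference agonist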
SR-BI HDL uptake: inhibitors of mouse SR-BI mediated HDL lipid uptake. AID 488896. inhibition, % at 12.5 µM. ldlA[mSR-BI] CHO cells, DiI-HDL uptake fluorescence, 3 h. 320,000 tested, 0.96% active. Q61009;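 active means mean replicate inhibition of at least 70% and a set share of replicates each scoring 70 or more; inconclusive means meets just one of the two criteria; inactive means fails both criteria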;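 further: 0% = median of neutral control wells and 100% = median of positive control wells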
SR-BI DiI-HDL act: enhances SR-BI lipid uptake from DiI-HDL. CHO ldlA[mSR-BI] cells, DiI-HDL uptake fluorescence, 3 h; 100 = double the neutral-control signal. activation, % at 12.5 µM. 320,000 tested, 0.096% active;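 active means mean replicate activation of at least 60% and every replicate at or above 60%; inconclusive means mean or all-replicate condition met, but not both; inactive means mean below 60% and not all replicates reaching 60%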;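 further: 0% = median plate neutral-control signal and 100% = twice that signal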
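Assay system: LDL receptor-deficient CHO ldlA cells overexpressing murine SR-BI / Medium: BSA-supplemented, HEPES-buffered Ham's F12, pH 7.4 / Probe or stimulus: DiI-labelled HDL at 10 µg/mL final / Timing: compound with DiI-HDL co-incubation, 3 h at 37 °C / Technique: bottom-read cell fluorescence after medium removal, ex 550/em 595 nm / Measure: HDL uptake via cellular fluorescence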
FXN GAA850 act: frataxin GAA850 promoter activation. HEK293 lucGAA850 FXN promoter luciferase reporter, 24 h; percent of 10 µM SAHA response. activation, % at 6 µM. 360,000 tested, 0.56% active;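 active means activation above the average of all compounds screened plus 3 SD, cutoff fixed separately per campaign, cut at about 7.5% in these data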;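 further: 0% = DMSO wells and 100% = 10 µM SAHA wells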
ABCB6 inh MLPCN: blocks the human ABCB6 transporter; fluorescence ratio to DMSO, % at 10 µM; K562-ABCB6 porphyrin accumulation, flow cytometry, 1 h; hits give low values; Q9NP58; 360,000 tested, 0.19% active;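 active means fluorescence ratio to DMSO below 75%, the collection mean minus 3 SD; inconclusive means too few cells collected in the well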;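 further: signal is porphyrin accumulated inside mitochondria; 100% equals median channel fluorescence of DMSO control wells; lower ratio means ABCB6 inhibition with less porphyrin fluorescence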
Target sequence (Q9NP58 whole entry, looked up): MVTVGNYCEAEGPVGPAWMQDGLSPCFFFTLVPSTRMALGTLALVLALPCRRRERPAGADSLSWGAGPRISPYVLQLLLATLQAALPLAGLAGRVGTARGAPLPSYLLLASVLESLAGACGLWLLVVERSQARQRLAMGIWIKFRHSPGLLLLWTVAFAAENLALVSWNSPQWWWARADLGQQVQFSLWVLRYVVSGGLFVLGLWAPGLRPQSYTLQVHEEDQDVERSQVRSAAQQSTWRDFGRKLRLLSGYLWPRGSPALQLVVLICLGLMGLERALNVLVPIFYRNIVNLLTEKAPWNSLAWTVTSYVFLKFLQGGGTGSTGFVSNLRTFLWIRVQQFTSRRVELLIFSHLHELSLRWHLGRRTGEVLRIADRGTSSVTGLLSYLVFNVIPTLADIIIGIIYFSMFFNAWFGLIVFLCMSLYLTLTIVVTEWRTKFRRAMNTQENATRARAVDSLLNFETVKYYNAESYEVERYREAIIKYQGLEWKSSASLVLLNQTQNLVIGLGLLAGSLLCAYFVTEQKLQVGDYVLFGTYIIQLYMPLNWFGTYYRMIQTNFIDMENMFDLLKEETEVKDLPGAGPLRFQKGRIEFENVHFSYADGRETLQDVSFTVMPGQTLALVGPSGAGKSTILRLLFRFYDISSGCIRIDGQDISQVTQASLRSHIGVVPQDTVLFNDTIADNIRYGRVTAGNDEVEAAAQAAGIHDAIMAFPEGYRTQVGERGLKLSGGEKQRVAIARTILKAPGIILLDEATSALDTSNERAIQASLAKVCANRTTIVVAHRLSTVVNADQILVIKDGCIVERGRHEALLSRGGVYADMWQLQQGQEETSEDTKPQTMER
HIF activator: HIF pathway transcriptional activation | U2OS HRE-luciferase reporter, luminescence; normalized: DMSO 0%, desferrioxamine 100% | activation, % at 7.5 µM (by protocol) | 300,000 tested, 0.32% active;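 active means mean activation of at least 10% of the iron chelator positive control signal, with at least half of replicates also reaching 10%; inconclusive means mean and replicate majority disagree about reaching 10%; inactive means mean and most replicates under 10%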
* hit, by the source's call; i = inactive; ? = inconclusive; / = no result given. An excerpt weighted towards active compounds, which were near 3.9% of everything screened.

SMILES	AHR activator	SR-BI HDL uptake	SR-BI DiI-HDL act	FXN GAA850 act	ABCB6 inh MLPCN	HIF activator
CC(CCC(=O)O)C1CCC2C3CC(O)C4CC(O)CC[C@]4(C)C3CCC12C (some centres not stated)	/	-21	21	-1	98	/
CCN(CC)CCn1c2c(c(SCC(=O)Nc3cc(C)ccc3C)nc1=O)CCC2	-1	-13	13	0	105	0
COc1cc(CN2CCN(C(=O)c3ccc(-c4ccccc4)cc3)CC2)cc(OC)c1OC	0	84*	-84	2	98	0
COc1nc(C)ccc1-c1noc(-c2ccccn2)n1	-7	-4	4	6	103	2
O=[N+]([O-])c1cccc(-c2nc(NCc3ccccc3)c3ccccc3n2)c1	88*	46	-46	-1	100	0
CC1(C)C(=O)Nc2ccccc2N1C(=O)COC(=O)c1cccs1	-1	-35	35	2	99	/
CS(=O)(=O)c1ccc2nc(NC(=O)C3CC3)sc2c1	1	/	/	2	93	15*
C=CCN1CC(=O)N2C(c3ccccc3)c3[nH]c4ccccc4c3C[C@H]2C1=O (some centres not stated)	/	78*	-78	-1	103	-21
O=C(CN1C(=O)c2ccccc2S1(=O)=O)NC1CCCC1	-2	-12	12	-3	106	0
O=C(N/N=C/c1ccc(F)cc1)c1cc(-c2ccco2)nc2ccccc12	12	59	-59	-2	85	5
COc1ccc(Cl)cc1N(CC(=O)Nc1ccc2c(c1)OCO2)S(C)(=O)=O	76*	17	-17	-1	98	0
CN1CC(=O)N2C(c3ccc(Cl)cc3)c3[nH]c4ccccc4c3C[C@H]2C1=O (some centres not stated)	9	50	-50	1	99	-2
Cc1ccc(-c2csc3nnc(SCC(=O)NCc4ccc5c(c4)OCO5)n23)cc1	8	-7	7	-2	99	0
COc1cc(OC)cc(C(=O)N2CCN(C(=O)c3ccc(-c4ccccc4)cc3)CC2)c1	0	79*	-79	5	100	0
N#Cc1ccccc1NC(=O)CNc1ccc(Cl)c(C(F)(F)F)c1	65*	-2	2	0	100	0
COc1ccc(-n2c(SCC(=O)Nc3nccs3)nnc2-c2ccc(Cl)cc2)cc1	/	/	/	-2	95	/
CC(=O)Nc1ccc(C(=O)N/N=C/c2ccccc2OCc2ccccc2)cc1	2	79*	-79	-2	93	2
CCOC(=O)[C@@H](C)NS(=O)(=O)N(Cc1ccccc1)[C@H](C(=O)OC)C(C)C	-1	-10	10	2	96	/
O=S(=O)(Nc1ccc(-c2nc3cccnc3s2)cc1)c1ccccc1F	56*	-13	13	7	98	3
CC(=O)N/C(=N/c1nc(C)cc(C)n1)Nc1cc(C)cc(C)c1	58*	0	0	1	99	2
CCCCCn1c(=O)c(-c2nc3ccccc3[nH]2)c(O)c2ccccc21	17	95*	-95	4	100	1
O=C(CSc1nc(-c2ccccc2)cc(C(F)(F)F)n1)NCc1ccco1	2	22	-22	0	97	0
c1ccc(Cn2c(Sc3nnnn3-c3ccccc3)nnc2-c2ccccc2)cc1	0	7	-7	-1	96	-1
CC(=O)Nc1nccc(-c2cc(-c3ccccc3)no2)n1	50*	/	/	/	/	3
CCc1ccc2c(c1)C(c1ccc([N+](=O)[O-])cc1)=NNC(c1ccc(C)cc1)=N2	7	75*	-75	-1	92	0
SMILES	AHR activator	SR-BI HDL uptake	SR-BI DiI-HDL act	FXN GAA850 act	ABCB6 inh MLPCN	HIF activator
Cc1ccc(/C=N/NC(=O)c2c(-c3ccccc3)noc2C)c(O)c1	-2	108*	-108	-1	96	18*
CCOCCCNCC(=O)NC1(C)C2CCC(C2)C1(C)C (configuration not stated)	2	15	-15	2	152	2
C=CCNc1nc(NCCN2CCOCC2)nc(OC)n1	-1	-38	38	2	96	0
Cc1ccccc1NC(=O)/C(C#N)=C/c1ccsc1	70*	/	/	0	90	1
COC(=O)Cn1c2ccccc2c2nc3ccccc3nc21	/	98*	-98	2	100	-5
CCOC(=O)c1cc2c(=Cc3ccc(N(C)C)cc3)c3ccccc3n2[n+]1C	/	8	-8	-4	739	/
CCOc1cc(N2CCOCC2)c(OCC)cc1NC(=O)COc1ncnc2ccc(Br)cc12	17	21	-21	2	102	0
C/C=C/c1cnc2c(c1)C(=O)N([C@H](C)CO)C[C@H](C)[C@@H](CN(C)C(=O)CN1CCOCC1)O2	/	/	/	2	98	/
CCCC(=O)NC(c1ccc(Cl)cc1)c1ccc2cccnc2c1O (configuration not stated)	-1	9	-9	-8	105	92*
Oc1ccc(C=NNc2ccccn2)c(O)c1	/	-3	3	-9	94	/
CC1CCN(CCCCOc2ccccc2-c2ccccc2)CC1	0	-11	11	-1	96	0
Nc1ccc(C(=O)Nc2nc3ccccc3s2)cc1	13	15	-15	3	106	/
O=C(O)C(Cc1ccccc1)NS(=O)(=O)c1ccc(Cl)cc1 (configuration not stated)	2	-7	7	-1	98	-1
CCCNC(=S)NC1CC2CCC(C1)N2Cc1ccccc1 (configuration not stated)	0	7	-7	2	95	0
C=CCc1cccc(OC)c1OCCOCCn1ccnc1	73*	-14	14	-1	106	0
O=C(COC(=O)/C=C/c1ccccc1Cl)NC1CCCCCC1	-3	-65	65*	1	95	0
CC(=O)c1c(C)n(-c2ccc(Br)cc2)c2ccc(O)cc12	4	8	-8	0	91	0
c1ccc(-c2nc(NCc3cccnc3)c3ccccc3n2)cc1	3	4	-4	4	99	0
Cc1ccc(/C=N/Nc2ccc(F)cc2F)s1	18	27	-27	2	105	3
O=C(O)c1cccnc1SCc1ccccc1Cl	2	-13	13	1	136	108*
CN(C)c1ccc(NC(=O)c2ccc(COc3cccc(Cl)c3)o2)cc1	71*	5	-5	2	129	2
Cc1cccc(NC(=O)c2cc(N3CCOCC3)nc3ccccc23)c1	22	68	-68	0	/	-1
Cc1ccc(Nc2nc3ccccc3nc2Nc2c(C)n(C)n(-c3ccccc3)c2=O)cc1	1	92*	-92	0	104	0
